From the array DNA melting data of Ke et al. (doi:10.1101/2024.01.08.574731)

Columns and labels:
[1] = melting temperature; fluorescence melt of hairpins on a sequencing array, two-state fit, raised by 9.35 °C to match UV melts; conditions: sodium 0.088 M
Procedure, shortened: (§1)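 To match UV melts, fitted temperatures were raised by 9.35 °C. These fits were bootstrapped two-state models that gave melting temperature and folding enthalpy, combined by inverse variance over four replicates. The input was normalised Cy3 fluorescence of library hairpins with annealed Cy3 and quencher oligos on a sequenced MiSeq flow cell, imaged in 50 mM Na-HEPES pH 8.0, 25 mM NaCl in 2.5 °C steps up to 60 °C.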

[2] = folding enthalpy; higher = less favourable; fluorescence melt of hairpins on a sequencing array, two-state fit; conditions: sodium 0.088 M
Procedure, shortened: as §1

Sequence | Tm [1] | folding enthalpy [2]
GGATTGCGAAAGCATCC (((.(((....)))))) | 50.8 °C | -20.8 kcal/mol
CGCTGTCGGAAACGAGCG (((..(((....)))))) | 45.2 °C | -25 kcal/mol
GCAGGCGAAAGCCGCTGC ((((((....)))..))) | 68 °C | -14.8 kcal/mol
GTAGACGAAAGTCTAC ((((((....)))))) | 62 °C | -35.9 kcal/mol
GATCTGAGGACAGATC ((((((....)))))) | 46.3 °C | -26.1 kcal/mol
CGTAACGGAAACGTAACG (((.(((....))).))) | 44.8 °C | -29.6 kcal/mol
GCAATCACGAAAGTGTGC (((..(((....)))))) | 39.9 °C | -19.5 kcal/mol
GGTCGGGGAAACCCGATC (.(((((....))))).) | 56.7 °C | -32 kcal/mol
GATCTATTGATAGATC ((((((....)))))) | 44.7 °C | -28.8 kcal/mol
GATACCACGAAAGTGATC (((..(((....)))))) | 21.2 °C | -9.05 kcal/mol
GATCCAGTAGTGGATC ((((((....)))))) | 54.2 °C | -32 kcal/mol
GGGATGCGAAAGCACCC (((.(((....)))))) | 60 °C | -21.4 kcal/mol
GGCGAAGAAATTCGCC ((((((....)))))) | 63.1 °C | -36.2 kcal/mol
GAGATCCGAAAGGACCTC (((.(((....))).))) | 47.1 °C | -28.4 kcal/mol
GACGACGAAAGTCTCGTC ((((((....)))..))) | 46.9 °C | -17.1 kcal/mol
GACCTGGAAACAGGTC ((((((....)))))) | 61.4 °C | -40.6 kcal/mol
GAGCACGAAAGTGACCTC ((((((....)))..))) | 39.6 °C | -15.1 kcal/mol
CGCTACCGGAAACGGGCG (((..(((....)))))) | 49.4 °C | -22.5 kcal/mol
GCCTTCGAAAGAAGCGGC ((((((....)))..))) | 47.2 °C | -18.1 kcal/mol

Sequence | Tm [1] | folding enthalpy [2]
GGCACCGGAAACGGCGCC (((.(((....))).))) | 61.2 °C | -52.6 kcal/mol
GATCCGATCCGGATC ((((((...)))))) | 58.5 °C | -33.7 kcal/mol
GGTCCTGGAAACAGGATC (.(((((....))))).) | 51 °C | -31.8 kcal/mol
GACGCACCGAAAGGTGTC (((..(((....)))))) | 32.1 °C | -8.75 kcal/mol
GCTAACGAAAGTTTGAGC ((((((....)))..))) | 32.6 °C | -15.6 kcal/mol
GCCAGGCGAAAGCGTAGC ((.(.((....)).).)) | 38.9 °C | -7.64 kcal/mol
TCTTGGAAACAAGA (((((....))))) | 35.7 °C | -11.1 kcal/mol
GATCGTAAGAACGATC ((((((....)))))) | 50.5 °C | -35.1 kcal/mol
GCTGTGCGAAAGCTTAGC (((..((....))..))) | 41.9 °C | -22.5 kcal/mol
GGTTCAGGAAACTGGACC (((.(((....))).))) | 50.7 °C | -44.8 kcal/mol
GCAGTCGAAAGACGTTGC ((((((....)))..))) | 45.9 °C | -17 kcal/mol
GGGGTTGGAAACAGCCCC ((((.((....)).)))) | 57.9 °C | -44.7 kcal/mol
GTACGGGGAAACCCATAC (((.(((....))).))) | 35 °C | -21.9 kcal/mol
GCCTCGCGAAAGCGACGC ((.((((....)))).)) | 52.6 °C | -16.5 kcal/mol
GATCTGAAGTCAGATC ((((((....)))))) | 47.7 °C | -39.1 kcal/mol
GGATAGGCGAAAGCCTCC (((..(((....)))))) | 36.6 °C | -10.2 kcal/mol
GACTGCGGAAACGCAACC (..((((....))))..) | 25.1 °C | -9.21 kcal/mol
GAATCACGAAAGTGTTC (((.(((....)))))) | 39.3 °C | -15.5 kcal/mol
GGTAACGAAAGTTTCACC ((((((....)))..))) | 28.8 °C | -9.74 kcal/mol
